Common to all, as to type: functional
For experiment [1], the species on record is Homo sapiens. Put plainly: Percent ibuprofen detected after 2 hr incubation in acidic medium (pH=1) […]. A digest of the protocol:
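Compound (0.25 mM) in acetonitrile added to HCl solution at pH 1, 37 °C, incubated 2 h.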

Experiment [2] can be described thus: Antiaggregatory effect against arachidonic acid induced platelet aggregation from the human platelet rich plasma(PRP) in the presence of oxyhemoglobin (HbO2). A digest of the protocol:
(§1)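 Human citrated blood spun at 200g for 20 min to give PRP. Compound or DMSO (maximum 0.5%) added 10 min before arachidonic acid (0.5-1 mM, chosen to give 85-95% of maximal aggregation). Oxyhaemoglobin 40 µM final added 12 min before the activator. Light transmission read for 5 min at 37 °C with stirring. […] Mean ± SEM, n = 5.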

The subject of experiment [3] is Rattus norvegicus. Put plainly: Alcerogenic property after intragastric administration to conscious rats for 6 hrs. In a few lines:
(§2)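 Male Wistar rats (180-200 g), fasted 24 h with water allowed, groups of n = 6. […] Killed 6 h after dosing. Stomachs opened along the lesser curvature and examined under a stereomicroscope. Each haemorrhagic lesion was scored by greatest length (<1 mm = 1; 1-2 mm = 2; >2 mm = length in mm). Summed as lesion index, mean ± SEM.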

The test system of experiment [4] is Rattus norvegicus. In words: Percent inhibition of paw volume increase in carrageenan-induced rat after a dose of 120 mg/kg was administered and observed after 6 hours of incubation.
The species named for experiment [5] is Homo sapiens. In words: Percent ibuprofen detected after 6 hr incubation in human plasma. In a few lines:
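Compound (0.0438 µmol) in 5 µL acetonitrile added to 495 µL human plasma at 37 °C and incubated 6 h. Diluted with acetonitrile containing 0.1% TFA and centrifuged (9600g, 15 min). […] Expressed as %, mean ± SEM.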

Experiment [6] concerns Rattus norvegicus. Put plainly: Percent inhibition of paw volume increase in carrageenan-induced rat after a dose of 120 mg/kg was administered and observed after 4 hours of incubation.
The species entered for experiment [7] is Homo sapiens. In words: Compound was evaluated for nitric oxide release (stimulate nitric oxide synthase) in human plasma.
Experiment [8] relates to Rattus norvegicus. Put plainly: Percent inhibition of paw volume increase in carrageenan-induced rat after a dose of 40 mg/kg was administered and observed after 4 hours of incubation.
The test system of experiment [9] is Rattus norvegicus. Put plainly: Ulcerogenic property after intragastric administration to conscious rats for 6 hrs. In a few lines:
as §2

The test system of experiment [10] is Rattus norvegicus. Put plainly: Percent inhibition of paw volume increase in carrageenan-induced rat after a dose of 40 mg/kg was administered and observed after 6 hours of incubation.
Experiment [11] is described as follows: Antiaggregatory effect against arachidonic acid induced platelet aggregation from the human platelet rich plasma(PRP) in the presence of oxyheamoglobin(HbO2, 40 uM). In a few lines: as §1
Experiment [12] concerns Rattus norvegicus. In words: Ulcerogenic property after intragastric administration to conscious rats after 6 hours of incubation. In a few lines: as §2

Molecules are shown by their SMILES.

Turning to `CC(C)Cc1ccc(C(C)C(=O)OCCCO[N+](=O)[O-])cc1` (stereo not given), the figures for the Ibuprofen in experiment [1] and in experiment [5] were 22.3% and 27.1%, respectively. In addition, the IC50 (usually the concentration needed to halve the response being measured) in [2] is 57.5 µM. For the same compound, in experiment [3], the Lesion index was determined as 0.7 mm. The inhibition in vivo (usually the drop in the measured response relative to a control, in per cent) at 120 mg/kg in experiment [4] came out at 40%; in [6], 41.8%. Besides, in experiment [7], the “NO2- (mol/mol)” value was 3.2%.

Turning to `CCCOC(=O)C(C)c1ccc(CC(C)C)cc1` (stereo not given), the Ibuprofen in experiment [1] came out at 11.7%; in experiment [5], 22.9%. The inhibition in vivo at 40 mg/kg in experiment [8] is 37.6%; in [10] it was 49.6%. The compound also registered a Lesion index in experiment [9] of 3.8 mm.

Take `CC(C)Cc1ccc(C(C)C(=O)OCCCOc2no[n+]([O-])c2S(=O)(=O)c2ccccc2)cc1` (stereo not given): the Ibuprofen worked out at 12.9% in [1] and 46.8% in experiment [5]. The inhibition in vivo at 40 mg/kg in experiment [8] turned out to be 37.4%; in experiment [10], 41.5%. Further, in experiment [11], the IC50 was 2.69 µM. In experiment [12], this compound showed a Lesion index of 0 mm. The “NO2- (mol/mol)” value in experiment [7] was 34.7%.

As for `CC(C)Cc1ccc(C(C)C(=O)OCCCOc2nonc2Sc2ccccc2)cc1` (stereo not given), the Ibuprofen was 6.1% in experiment [1] and 8.9% in [5]. Besides, the inhibition in vivo at 120 mg/kg in [4] came to 54.4%; in experiment [6] it was 48.3%. The same compound yielded a Lesion index in experiment [9] of 1.3 mm.

Take `CC(C)Cc1ccc(C(C)C(=O)OCCCOc2no[n+]([O-])c2Sc2ccccc2)cc1` (stereo not given): the Ibuprofen worked out at 6.5% in [1] and 35.6% in [5]. For the same compound, the inhibition in vivo at 120 mg/kg in [4] came out at 36.2%; in [6], 40.7%. Besides, the Lesion index in experiment [9] is 0 mm. The “NO2- (mol/mol)” value in experiment [7] came to 9.5%.

Turning to `CC(C)Cc1ccc(C(C)C(=O)OCCCOc2nonc2S(=O)(=O)c2ccccc2)cc1` (stereo not given), the Ibuprofen in experiment [1] came to 13%; in experiment [5], 26%. The figures for the inhibition in vivo at 40 mg/kg in experiment [8] and in [10] were 52.8% and 63.3%, respectively. Also, the Lesion index in experiment [9] was determined as 5.7 mm.

The record behind these values is ChEMBL document CHEMBL1134631 (J Med Chem, 2001).
